Series [1] deals with T1, UGT1A8 (Homo sapiens, UniProt Q9HAW9).
T1 sequence (Q9HAW9 26-530): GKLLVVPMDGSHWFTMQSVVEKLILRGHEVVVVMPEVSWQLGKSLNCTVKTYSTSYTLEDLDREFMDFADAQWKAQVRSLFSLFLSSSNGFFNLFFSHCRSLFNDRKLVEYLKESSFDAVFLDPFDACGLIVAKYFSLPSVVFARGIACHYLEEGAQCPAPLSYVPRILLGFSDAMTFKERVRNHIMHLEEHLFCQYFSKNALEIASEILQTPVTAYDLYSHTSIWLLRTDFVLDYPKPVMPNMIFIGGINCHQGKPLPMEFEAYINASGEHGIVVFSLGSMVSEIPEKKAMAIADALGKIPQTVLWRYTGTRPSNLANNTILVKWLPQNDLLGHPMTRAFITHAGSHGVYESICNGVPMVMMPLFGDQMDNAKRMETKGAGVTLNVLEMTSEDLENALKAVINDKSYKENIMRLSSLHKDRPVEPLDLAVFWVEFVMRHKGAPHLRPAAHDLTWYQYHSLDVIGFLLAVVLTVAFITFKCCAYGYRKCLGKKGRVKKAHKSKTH
Kind of series: Glucuronidation of CA by recombinant UGT1A8. In kind it is in vitro ADME. To be noted: formation of the glucuronide from CA.

The subject of series [2] is expressed human CYP enzymes. Kind of series: Reaction phenotyping with twelve expressed CYP enzymes. In kind it is in vitro ADME. An outline of the steps:
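Twelve expressed human CYPs (1–1.2 mg/mL) with test compound 0.16–80 μM, NADPH 1 mM and MgCl2 in 50 mM Tris-HCl pH 7.4, 37 °C, 60 min. Controls lacked NADPH. Acetonitrile quench, then UHPLC-UV/Q-TOF MS. Formation rates given as pmol/min/mg protein. Kinetics fitted after Eadie–Hofstee inspection; CLint = Vmax/Km; triplicate.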

Series [3] concerns the target T2, UGT1A1 (Homo sapiens, UniProt P22309).
T2 sequence (P22309 26-533): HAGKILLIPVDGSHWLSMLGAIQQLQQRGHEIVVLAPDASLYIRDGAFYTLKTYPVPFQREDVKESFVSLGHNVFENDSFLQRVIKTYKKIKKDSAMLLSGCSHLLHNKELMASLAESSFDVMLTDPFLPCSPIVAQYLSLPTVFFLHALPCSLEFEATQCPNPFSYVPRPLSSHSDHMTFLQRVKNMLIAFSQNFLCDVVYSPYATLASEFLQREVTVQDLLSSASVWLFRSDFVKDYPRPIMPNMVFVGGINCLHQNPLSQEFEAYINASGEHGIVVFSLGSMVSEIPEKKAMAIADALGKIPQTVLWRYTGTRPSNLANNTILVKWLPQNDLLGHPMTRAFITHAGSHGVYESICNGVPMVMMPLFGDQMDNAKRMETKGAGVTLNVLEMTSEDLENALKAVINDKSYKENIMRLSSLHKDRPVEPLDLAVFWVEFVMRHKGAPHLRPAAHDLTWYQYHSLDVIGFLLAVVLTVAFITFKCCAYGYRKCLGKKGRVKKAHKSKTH
In kind it is in vitro ADME. Particulars: panel of HLMs (n = 9), substrate 10 μM, p = 0.049.

In series [4] the test system is Hep3B hepatocellular carcinoma cell line. Particulars: cited from earlier work.
In series [5] the target is T2, UGT1A1. The experiment in a line: Glucuronidation of CA by recombinant UGT1A1. In kind it is in vitro ADME. Particulars: formation of the glucuronide from CA.
The subject of series [6] is severe acute respiratory syndrome coronavirus papain-like protease. Particulars: read-out: inhibitory effects on severe acute respiratory syndrome coronavirus papain-like protease; cited from earlier work.
In series [7] the target is T3, UGT1A9 (Homo sapiens, UniProt O60656).
T3 sequence (O60656 26-530): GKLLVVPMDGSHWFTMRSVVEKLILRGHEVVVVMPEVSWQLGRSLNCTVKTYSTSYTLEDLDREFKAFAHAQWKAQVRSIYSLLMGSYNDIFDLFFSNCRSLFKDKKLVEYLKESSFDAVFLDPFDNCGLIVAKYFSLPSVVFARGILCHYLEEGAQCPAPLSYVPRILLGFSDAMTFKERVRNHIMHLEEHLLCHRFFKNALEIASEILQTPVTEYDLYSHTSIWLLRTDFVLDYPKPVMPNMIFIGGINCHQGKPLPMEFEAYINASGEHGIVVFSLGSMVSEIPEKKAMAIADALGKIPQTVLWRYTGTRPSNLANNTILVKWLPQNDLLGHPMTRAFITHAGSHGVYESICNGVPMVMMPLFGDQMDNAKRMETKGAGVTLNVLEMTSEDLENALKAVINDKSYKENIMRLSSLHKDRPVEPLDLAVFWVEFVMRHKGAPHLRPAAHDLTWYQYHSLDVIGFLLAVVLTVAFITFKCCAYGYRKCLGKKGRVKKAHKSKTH
The experiment in a line: Glucuronidation of CA by recombinant UGT1A9. Format: in vitro ADME. Particulars: formation of the glucuronide from CA.

The conditions of series [8]: rat, in vivo; cited from earlier work.

In brackets after ≈: the same amount, converted by molar mass.

`CC(C)=CCC/C(C)=C/Cc1cc(-c2coc3cc(O)ccc3c2=O)ccc1O` [CA, Corylifol A]: the values for the CLint in series [1], in series [5] and in series [7] were 135.59 µL/min/mg, 284.07 µL/min/mg and 191.94 µL/min/mg, respectively. The “metabolism of CA” value in series [2] (CYP1A2, 1B1, 2A6, 2B6, 2E1, 3A4 and 3A5) was “cannot metabolize CA at all”. Further, the “CLint values (phase I metabolic activities)” value in series [2] (range over CYP1A1, 2C8 and 2C19) was 13.01 to 49.36 µL/min/mg. Besides, the “correlation (r) between CA-7-O-glucuronidation and β-estradiol-3-O-glucuronidation” value in series [3] amounted to 0.668. Moreover, the “IC50, cytotoxic activity” value in series [4] was 13.5 µg/mL (≈ 34.6 µM). Moreover, in series [6], the IC50 is 32.3 ± 3.2 µM. Further, in series [8], the “distribution concentrations of CA at different nuclei” value was 260.63 to 493.29 ng·h/g.

These data come from article PMC7396962 (Xenobiotica; the fate of foreign compounds in biological …, 2020).
